Measured values from ChEMBL document CHEMBL1155470, “Colloid formation by drugs in simulated intestinal fluid” (J Med Chem, 2010).
Activity calls are given as the source filed them. No cut-off for these calls is given here.

Assays:
[1] = Colloidal aggregation in fed state simulated intestinal fluid assessed as colloid radius at 200 uM by dynamic light scattering assay in presence of 1% DMSO; type: physicochemical; settings: simulated gi fluid
How it was run: (§1)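 Concentrated DMSO stocks diluted into filtered FeSSIF: blank FeSSIF plus 15 mM sodium taurocholate and 3.75 mM lecithin, dissolved at 37 °C. Final DMSO 1% unless otherwise noted. Particle size by dynamic light scattering at 826.6 nm, detector at 90°, 100% laser power. Values are averages of three or more independent measurements at room temperature.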

Cruzipain [2] = molecular target: T1, Cruzipain (Trypanosoma cruzi, UniProt P25779); test: Inhibition of Trypanosoma cruzi cruzaine preincubated for 5 mins before substrate addition by fluorescence assay in presence of 0.01% Triton X-100
T1 sequence (P25779 whole entry): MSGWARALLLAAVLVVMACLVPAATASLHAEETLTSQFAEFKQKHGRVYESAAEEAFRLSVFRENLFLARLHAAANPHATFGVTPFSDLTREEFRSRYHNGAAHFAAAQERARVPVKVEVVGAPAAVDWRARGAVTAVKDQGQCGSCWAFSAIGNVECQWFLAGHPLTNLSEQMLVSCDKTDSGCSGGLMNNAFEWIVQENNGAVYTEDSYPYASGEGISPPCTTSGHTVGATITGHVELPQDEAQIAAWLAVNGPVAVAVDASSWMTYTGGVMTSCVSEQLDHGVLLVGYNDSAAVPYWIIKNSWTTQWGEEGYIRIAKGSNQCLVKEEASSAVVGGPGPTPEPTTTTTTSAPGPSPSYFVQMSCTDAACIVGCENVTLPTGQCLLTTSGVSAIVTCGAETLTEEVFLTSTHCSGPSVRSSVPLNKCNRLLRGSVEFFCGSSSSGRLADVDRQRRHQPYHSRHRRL

[3] = Colloidal aggregation in fed state simulated intestinal fluid by dynamic light scattering-based beads autocorrelation assay in presence of 1% DMSO; type: physicochemical; settings: simulated gi fluid
How it was run: (§2)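 FeSSIF samples examined by DLS (826.6 nm laser, 90° detector, room temperature), comparing autocorrelation curves with blank FeSSIF. The micelle background was checked with 200 nm calibration beads diluted in FeSSIF. Drug samples were made by diluting DMSO stocks into filtered FeSSIF (15 mM taurocholate, 3.75 mM lecithin).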

[4] = Colloidal aggregation in fed state simulated intestinal fluid assessed as colloid radius at 10 uM by dynamic light scattering assay in presence of 1% DMSO; settings: simulated gi fluid
Cruzipain [5] = molecular target: T1, Cruzipain; test: Inhibition of Trypanosoma cruzi cruzaine preincubated for 5 mins before substrate addition by fluorescence assay in absence of Triton X-100
[6] = Colloidal aggregation in fed state simulated intestinal fluid assessed as colloid radius at 450 uM by dynamic light scattering assay in presence of 1% DMSO; type: physicochemical; settings: simulated gi fluid; how it was run: as §1
[7] = Colloidal aggregation in fed state simulated intestinal fluid at 450 uM by dynamic light scattering-based beads autocorrelation assay in presence of 1.8% DMSO; type: physicochemical; settings: simulated gi fluid; how it was run: as §2
[8] = Colloidal aggregation in fed state simulated intestinal fluid by dynamic light scattering assay in presence of 1.8% DMSO; type: physicochemical; settings: simulated gi fluid; how it was run: as §1
[9] = Colloidal aggregation in fed state simulated intestinal fluid by dynamic light scattering assay in presence of 0.5% DMSO; type: physicochemical; settings: simulated gi fluid; how it was run: as §1
[10] = Colloidal aggregation in fed state simulated intestinal fluid assessed as colloid radius at 250 uM by dynamic light scattering assay in presence of 1% DMSO; type: physicochemical; settings: simulated gi fluid; how it was run: as §1
[11] = Colloidal aggregation in fed state simulated intestinal fluid assessed as colloid radius at 100 uM by dynamic light scattering assay in presence of 1% DMSO; type: physicochemical; settings: simulated gi fluid; how it was run: as §1
[12] = Binding affinity to beta-lactamase AmpC at 200 uM after 30 mins by SDS-PAGE
How it was run: (§3)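 Cosedimentation in FeSSIF, with and without 2 μg AmpC β-lactamase added per sample. Samples centrifuged at 16000g for 30 min at room temperature. Supernatant removed completely; pellets resuspended in DMSO plus 50 mM KPi pH 7.0 and run on SDS-PAGE. Protein detected by silver staining. Drug-only pellets included as background controls.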

[13] = Aggregation-based binding affinity to beta-lactamase AmpC at 200 uM in fed state simulated intestinal fluid after 30 mins by silver staining in presence of 2% DMSO; how it was run: as §3
[14] = Colloidal aggregation in fed state simulated intestinal fluid assessed as colloid radius at 2.5 uM by dynamic light scattering assay in presence of 1% DMSO; type: physicochemical; settings: simulated gi fluid; how it was run: as §1
[15] = Colloidal aggregation in phosphate buffer at 50 uM by transmission electron microscopy in presence of 0.5% DMSO; type: physicochemical
How it was run: (§4)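 Drug DMSO stocks diluted into 50 mM phosphate buffer. Samples adsorbed ~30 s onto glow-discharged formvar/carbon-coated copper grids and negatively stained with 2% ammonium molybdate. Imaged by transmission electron microscopy at 80 kV, standard magnification 25 000.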

[16] = Colloidal aggregation in fed state simulated intestinal fluid assessed as percent of drug in fraction after centrifugation by UV-visible spectrophotometry in presence of 3% DMSO; settings: simulated gi fluid
[17] = Colloidal aggregation in fed state simulated intestinal fluid at 100 uM by transmission electron microscopy in presence of 1% DMSO; type: physicochemical; settings: simulated gi fluid
How it was run: (§5)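 Drug DMSO stocks diluted into FeSSIF. Samples adsorbed ~30 s onto glow-discharged formvar/carbon-coated copper grids and negatively stained with 2% ammonium molybdate. Viewed by transmission electron microscopy at 80 kV, standard magnification 25 000, calibrated with catalase crystals and ferritin.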

[18] = Colloidal aggregation in fed state simulated intestinal fluid assessed as colloid radius at 20 uM by dynamic light scattering assay in presence of 1% DMSO; type: physicochemical; settings: simulated gi fluid; how it was run: as §1
[19] = Colloidal aggregation in fed state simulated intestinal fluid assessed as colloid radius at 5 uM by dynamic light scattering assay in presence of 1% DMSO; type: physicochemical; settings: simulated gi fluid; how it was run: as §1
[20] = Colloidal aggregation in fed state simulated intestinal fluid by dynamic light scattering assay in presence of 0.2% DMSO; type: physicochemical; settings: simulated gi fluid; how it was run: as §1
[21] = Colloidal aggregation in fed state simulated intestinal fluid assessed as colloid radius at 20 uM by dynamic light scattering assay in presence of 0.2% DMSO; type: physicochemical; settings: simulated gi fluid; how it was run: as §1
[22] = Colloidal aggregation in fed state simulated intestinal fluid assessed as colloid radius at 150 uM by dynamic light scattering assay in presence of 0.75% DMSO; type: physicochemical; settings: simulated gi fluid; how it was run: as §1
[23] = Colloidal aggregation in fed state simulated intestinal fluid at 200 uM by transmission electron microscopy in presence of 1% DMSO; type: physicochemical; settings: simulated gi fluid; how it was run: as §5
[24] = Colloidal aggregation in phosphate buffer at 100 uM by transmission electron microscopy in presence of 0.2% DMSO; type: physicochemical; how it was run: as §4
[25] = Colloidal aggregation in fed state simulated intestinal fluid by dynamic light scattering assay in presence of 0.75% DMSO; type: physicochemical; settings: simulated gi fluid; how it was run: as §1

With `Cc1cc(C#N)cc(C)c1Oc1nc(Nc2ccc(C#N)cc2)nc(N)c1Br` [ETRAVIRINE] the Activity [1] was 373.3 nm, the IC50 (Cruzipain [2]) was > 200 µM and the Activity [3] was “Active”. It also gave an Activity [4] of 323.2 nm and an IC50 (Cruzipain [5]) of 4 µM.

In the case of `CC(C)OC(=O)C(C)(C)Oc1ccc(C(=O)c2ccc(Cl)cc2)cc1` [FENOFIBRATE], the Activity [6] is reported as 113.8 nm, the Activity [7] is reported as “Active” and the Activity [8] is reported as 450 µM. The IC50 (Cruzipain [2]) was > 500 µM, the Activity [4] was 129 nm and the IC50 (Cruzipain [5]) was 61 µM.

Compound `COc1cc2ncnc(Nc3ccc(F)c(Cl)c3)c2cc1OCCCN1CCOCC1` [GEFITINIB] has an Activity [9] of 250 µM, an IC50 (Cruzipain [2]) of 148 µM and an IC50 (Cruzipain [5]) of 88 µM. The Activity [10] was 160.1 nm.

In the case of `Cc1ccc(NC(=O)c2ccc(CN3CCN(C)CC3)cc2)cc1Nc1nccc(-c2cccnc2)n1` [IMATINIB], the IC50 (Cruzipain [2]) is reported as 297 µM, the IC50 (Cruzipain [5]) is reported as 207 µM and the Activity [11] is reported as 118.4 nm.

For `CCC(C)n1ncn(-c2ccc(N3CCN(c4ccc(OCC5COC(Cn6cncn6)(c6ccc(Cl)cc6Cl)O5)cc4)CC3)cc2)c1=O` (configuration not stated) [ITRACONAZOLE], the Activity [12] was “inactive”, the Activity [13] was “Active” and the Activity [14] was 138.1 nm. For the same compound, the IC50 (Cruzipain [2]) was > 200 µM, the Activity [15] was “Active” and the Activity [3] was “Active”. The IC50 (Cruzipain [5]) was 3 µM, the “Percent of drug in fraction” value [16] was 6.9% and the Activity [17] was “Active”. It also gave an Activity [18] of 64.5 nm.

In the case of `COC(=O)C1=C(C)NC(C)=C(C(=O)OCCN2CCN(C(c3ccccc3)c3ccccc3)CC2)C1c1cccc([N+](=O)[O-])c1` (configuration not stated) [MANIDIPINE 6300], the Activity [14] is reported as 125.6 nm, the IC50 (Cruzipain [2]) is reported as > 100 µM and the IC50 (Cruzipain [5]) is reported as 6 µM.

With `Cc1cccc(CN2CCN(C(c3ccccc3)c3ccc(Cl)cc3)CC2)c1.Cl` (configuration not stated) [MECLIZINE DIHCL] the Activity [19] was 133.3 nm, the IC50 (Cruzipain [2]) was > 250 µM and the IC50 (Cruzipain [5]) was 129 µM.

For `CC(C)=CCC/C(C)=C/CC/C(C)=C/CC/C(C)=C/CC1=C(C)C(=O)c2ccccc2C1=O` [MENATETRENONE], the Activity [19] was 72.5 nm, the IC50 (Cruzipain [2]) was > 200 µM and the Activity [3] was “Active”. It also gave an IC50 (Cruzipain [5]) of 18 µM, an Activity [20] of 20 µM and an Activity [21] of 36.8 nm.

For `CN(C)c1ccc2nc3ccc(N(C)C)cc3[s+]c2c1.[Cl-]` [METHYLENE BLUE ANHYDROUS], the Activity [22] was 52.6 nm, the Activity [3] was “Active” and the Activity [23] was “Active”. The Activity [24] was “Active”, the Activity [25] was 150 µM and the Activity [18] was 95.9 nm.

Compound `O=C(c1ccc(OCCN2CCCCC2)cc1)c1c(-c2ccc(O)cc2)sc2cc(O)ccc12` [RALOXIFENE] has an IC50 (Cruzipain [2]) of 128 µM, an IC50 (Cruzipain [5]) of 33 µM and an Activity [18] of 192.2 nm.

In the case of `CSc1nc2cc(Cl)c(Oc3cccc(Cl)c3Cl)cc2[nH]1` [TRICLABENDAZOLE], the IC50 (Cruzipain [2]) is reported as > 200 µM, the Activity [4] is reported as 93 nm and the IC50 (Cruzipain [5]) is reported as 15 µM.
